In ChEMBL document CHEMBL2057168, “(1aR,5aR)1a,3,5,5a-Tetrahydro-1H-2,3-diaza-cyclopropa[a]pentalene-4-carboxylic acid (MK-1903): a potent GPR109a agonist that lowers free fatty acids in humans” (J Med Chem, 2012):
Calls of active or inactive are those of the source. No cut-off for these calls is given here.

What was measured:
[1] = Blood clearance in mouse; type: ADME, organism-based; details: whole blood
Method in brief: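 Pharmacokinetics across species; for mice, clearance determined in blood rather than plasma following dosing.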

[2] = tested on: Mus musculus; assay: Dose normalized AUC in po dosed mouse; type: ADME, organism-based; details: in vivo
[3] = Terminal half life in Sprague-Dawley rat at 2 mg/kg, iv; type: ADME, organism-based; design: dose 2 mg/kg, route intravenous; details: in vivo, read-out: beta t1/2 (converted)
Method in brief: (§1)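 Male Sprague-Dawley rats were dosed at 10 mg/kg po or 2 mg/kg iv in 80% PEG400/20% phosphate-buffered saline, fasted overnight before the oral dose. Jugular blood was sampled serially from 0.25 to 21 h over 24 h, and heparinized plasma was prepared. Drug was assayed by HPLC/MS/MS (quantitation range 1–2000 ng/mL).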

[4] = tested on: Rattus norvegicus; assay: Dose normalized Cmax in Sprague-Dawley rat at 10 mg/kg, po; type: ADME, organism-based; design: dose 10 mg/kg, route oral; details: in vivo; method in brief: as §1
[5] = tested on: Canis familiaris; assay: Dose normalized AUC in po dosed dog; type: ADME, organism-based, Canis lupus familiaris; details: in vivo
[6] = tested on: Rhesus monkey; assay: Dose normalized Cmax in po dosed rhesus monkey; type: ADME, organism-based, Macaca mulatta; details: in vivo
[7] = tested on: Homo sapiens; assay: Toxicity in po dosed human assessed as occurrence of flushing administered as single dose; type: organism-based; details: in vivo
Method in brief: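 Healthy human volunteers received single oral doses. Flushing was recorded as a subject-reported adverse event and scored with a flushing symptoms questionnaire. It was compared qualitatively against a 1 g Niaspan dose.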

[8] = tested on: Homo sapiens; assay: Activation of GPR109a receptor in po dosed human assessed as PGD2 metabolite level in urine; type: functional, organism-based
[9] = AUC (0 to 12 hrs) in human at 100 mg, po BID administered on day 1 followed by 2-day wash out period after which dosing continued up to day 11 measured on day 4; type: ADME, organism-based; design: time < 12 hr, dose 100 mg, route oral; details: plasma
Method in brief: (§2)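 Double-blind, placebo-controlled, randomized dose-escalation study in healthy male volunteers, six cohorts of eight (six active, two placebo). Oral dose on day 1, two-day washout, then dosing days 4–11; the 200 mg qd cohort was titrated over days 1–4. Venous blood taken predose and at 0.5–12 h on days 1, 4 and 11; plasma drug measured. τ 12 h (bid), 24 h (qd), 8 h (tid), 6 h (qid).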

[10] = AUC (0 to 12 hrs) in human at 150 mg, po BID administered on day 1 followed by 2-day wash out period after which dosing continued up to day 11 measured on day 1; type: ADME, organism-based; design: dose 150 mg, time < 12 hr, route oral; details: plasma; method in brief: as §2
[11] = AUC (0 to 8 hrs) in human at 150 mg, po TID administered on day 1 followed by 2-days wash out period after which dosing continued up to day 11 measured on day 1; type: ADME, organism-based; design: time < 8 hr, dose 150 mg, route oral; details: plasma
Method in brief: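 Healthy male volunteers, double-blind placebo-controlled randomized dose escalation; cohorts of eight (six active, two placebo). Oral dose on day 1, two-day washout, then dosing days 4–11. Venous blood predose and 0.5, 1, 1.5, 2, 4, 6, 8, 10, 12 h postdose on days 1, 4 and 11 for plasma drug; dosing interval (τ) 12 h for BID, 8 h for TID; Ctrough taken at end of interval.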

[12] = AUC (0 to 24 hrs) in human at titreated po dose administered from day 1 to 4 followed by 200 mg, po QD administered up to day 11 measured on day 4; type: ADME, organism-based; design: dose 200 mg, time < 24 hr, route oral; details: plasma; method in brief: as §2
[13] = AUC (0 to 6 hrs) in human at 175 mg, po QID administered on day 1 followed by 2-days wash out period after which dosing continued up to day 11 measured on day 1; type: ADME, organism-based; design: time < 6 hr, dose 175 mg, route oral; details: plasma; method in brief: as §2
[14] = AUC (0 to 6 hrs) in human at 175 mg, po QID administered on day 1 followed by 2-days wash out period after which dosing continued up to day 11 measured on day 11; type: ADME, organism-based; design: time < 6 hr, dose 175 mg, route oral; details: plasma; method in brief: as §2
[15] = Tmax in human at 175 mg, po QID administered on day 1 followed by 2-days wash out period after which dosing continued up to day 11 measured on day 4; type: ADME, organism-based; details: in vivo
Method in brief: (§3)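 Double-blind, placebo-controlled, randomized multiple oral dose study in healthy male volunteers (cohorts of eight; six active, two placebo). Dose given on day 1, then a two-day washout, then dosing days 4–11; for the QD arm, subjects were titrated over days 1–4. Venous plasma sampled predose and 0.5, 1, 1.5, 2, 4, 6, 8, 10, 12 h postdose on days 1, 4 and 11. Tmax reported as median (min–max).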

[16] = Tmax in human at 175 mg, po QID administered on day 1 followed by 2-days wash out period after which dosing continued up to day 11 measured on day 11; type: ADME, organism-based; details: in vivo; method in brief: as §3
[17] = Apparent half life in human at 50 mg, po BID administered on day 1 followed by 2-day wash out period after which dosing continued up to day 11 measured on day 11; type: ADME, organism-based; details: in vivo, read-out: t1/2(app) (converted); method in brief: as §2
[18] = Apparent half life in human at 150 mg, po BID administered on day 1 followed by 2-day wash out period after which dosing continued up to day 11 measured on day 11; type: ADME, organism-based; details: in vivo, read-out: t1/2(app) (converted); method in brief: as §2
[19] = tested on: Homo sapiens; assay: Antidyslipidemic activity in human assessed as decrease in free fatty acid level 50 to 150 mg, po BID administered on day 1 followed by 2-days wash out period after which dosing continued up to day 11 measured on day 4 and 11; type: functional, organism-based
Method in brief: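 Healthy male volunteers in a randomized, double-blind, placebo-controlled multiple-dose study, six active and two placebo subjects per cohort. Oral dosing on day 1, two-day washout, then days 4–11, with titration over days 1–4 for the qd arm.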

[20] = Cmax in human at 50 mg, po BID administered on day 1 followed by 2-day wash out period after which dosing continued up to day 11 measured on day 4; type: ADME, organism-based; design: dose 50 mg, route oral; details: in vivo
Method in brief: (§4)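 Healthy male volunteers took part in a double-blind, randomized, placebo-controlled dose-escalation study, with cohorts of 8 (6 on drug, 2 on placebo). Each subject got an oral dose on day 1, then a 2-day washout, then dosing on days 4–11. The 200 mg qd group was titrated over days 1–4. Venous plasma was sampled predose and 0.5–12 h postdose on days 1, 4 and 11, and predose on days 5–10 for troughs.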

[21] = Cmax in human at 150 mg, po BID administered on day 1 followed by 2-day wash out period after which dosing continued up to day 11 measured on day 1; type: ADME, organism-based; design: dose 150 mg, route oral; details: in vivo; method in brief: as §2
[22] = tested on: Homo sapiens; assay: Cmin in human at 50 mg, po BID administered on day 1 followed by 2-day wash out period after which dosing continued up to day 11 measured on day 1 at 12 hrs; type: ADME, organism-based; details: in vivo, BLD = below limit of detection; method in brief: as §4
[23] = Cmin in human at 100 mg, po BID administered on day 1 followed by 2-day wash out period after which dosing continued up to day 11 measured on day 1 at 12 hrs; type: ADME, organism-based; details: in vivo, read-out: Cmin; method in brief: as §4
[24] = Cmin in human at 100 mg, po BID administered on day 1 followed by 2-day wash out period after which dosing continued up to day 11 measured on day 4 at 12 hrs; type: ADME, organism-based; details: in vivo, read-out: Cmin; method in brief: as §4
[25] = Cmin in human at 150 mg, po TID administered on day 1 followed by 2-days wash out period after which dosing continued up to day 11 measured on day 11 at 8 hrs; type: ADME, organism-based; details: in vivo, read-out: Cmin; method in brief: as §4
[26] = Tmax in human at 50 mg, po BID administered on day 1 followed by 2-day wash out period after which dosing continued up to day 11 measured on day 1; type: ADME, organism-based; details: in vivo; method in brief: as §3
[27] = Tmax in human at 50 mg, po BID administered on day 1 followed by 2-day wash out period after which dosing continued up to day 11 measured on day 11; type: ADME, organism-based; details: in vivo; method in brief: as §3

O=C(O)c1n[nH]c2c1C[C@H]1C[C@@H]21
clearance [1]: 10 mL/min/kg | AUC/dose [2]: 4.1 µM·kg·h/mg | half-life [3]: 2.4 h | Cmax/dose [4]: 3.7 µM·kg/mg | AUC/dose [5]: 33.3 µM·kg·h/mg | Cmax/dose [6]: 5.1 µM·kg/mg | MTD [7]: 200 mg | Activity [8]: Dose-dependent effect | AUC at 12 h [9]: 0.0657 µM·h | AUC at 12 h [10]: 0.0977 µM·h | AUC at 8 h [11]: 0.102 µM·h | AUC at 24 h [12]: 0.114 µM·h | AUC at 6 h [13]: 0.13 µM·h | AUC at 6 h [14]: 0.123 µM·h | Tmax [15]: 1 h | Tmax [16]: 0.75 h | half-life [17]: 1.9 h | half-life [18]: 8.9 h | Activity [19]: Active | Cmax [20]: 12.3 nM | Cmax [21]: 41.2 nM | Cmin [22]: BLD | concentration at 12 h [23]: 0.124 nM | concentration at 12 h [24]: 0.083 nM | concentration at 8 h [25]: 0.708 nM | Tmax [26]: 1 h | Tmax [27]: 0.5 h
